For the experiment, the target named is Induced myeloid leukemia cell differentiation protein Mcl-1 (Homo sapiens) (UniProt Q07820). Nature of the experiment: MCL1 binding to BIM-BH3 peptide, inhibitors, late-stage follow-up, biochemical, fluorescence polarization, assay provider data, probe compound (AID 624393). The settings on record: GST-MCL1 / FITC-Bim BH3 peptide. The method, boiled down:
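signal = fluorescence polarization (mP) | assay system = E. coli-expressed GST-MCL1 fusion protein with FITC-labelled Bim BH3 peptide | input = GST-MCL1 fusion protein at 12.5 nM | doses = compound dilution series in DMSO | buffer or medium = PBS with 0.001% Brij | times = 20 min at room temperature | probe or stimulus = FITC-labelled Bim BH3 peptide probe at 4 nM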
A general note: Polarisation of emitted light reports the rotation of a fluorescent probe.

Each structure is given as a SMILES string. Several values for one entry are separate records, joined by “and”; a condition that tells them apart may be missing. Identical values can stand only once.

Results on one compound are retold here after PubChem BioAssay AID624393 (The Scripps Research Institute Molecular Screening Center, 2012).

Induced myeloid leukemia cell differentiation protein Mcl-1 (Homo sapiens), sequence (Q07820 whole entry, looked up, the tested form may be a part): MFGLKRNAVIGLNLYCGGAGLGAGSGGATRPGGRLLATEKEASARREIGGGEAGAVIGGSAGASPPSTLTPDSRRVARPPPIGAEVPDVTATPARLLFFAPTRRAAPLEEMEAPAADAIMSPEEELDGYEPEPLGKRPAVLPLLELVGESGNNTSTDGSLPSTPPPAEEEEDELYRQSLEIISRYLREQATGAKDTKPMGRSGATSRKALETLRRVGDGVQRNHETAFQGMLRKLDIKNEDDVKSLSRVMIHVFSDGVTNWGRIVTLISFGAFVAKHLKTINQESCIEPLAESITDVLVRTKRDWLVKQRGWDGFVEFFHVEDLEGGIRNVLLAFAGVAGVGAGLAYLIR

In the case of `CCN1CCN(C(c2ccc(C(F)(F)F)cc2)c2ccc3cccnc3c2O)CC1` (stereo unspecified), the IC50 is 250 nM and 310 nM.

A word on the IC50: it is the concentration needed to halve the response being measured.
